From ChEMBL document CHEMBL1149642, “Molecular design of anti-MRSA agents based on the anacardic acid scaffold” (2007) come the findings set out here.

Values after ≈ are worked out from the molar mass of the structure shown. Active and inactive are the calls of the source. No cut-off for these calls is given here. A value given as a limit tells only on which side of the number the result lay.

For one experiment, the system named is Staphylococcus aureus. As to the kind of experiment: Antibacterial activity against methicillin-resistant Staphylococcus aureus ATCC 33592 by broth dilution method. Format: functional. Summed up: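 Two-fold serial broth dilution in NYG broth (0.8% nutrient broth, 0.5% yeast extract, 0.1% glucose). Compound dilutions made in DMF and added 1:100 to broth. Inoculum was an overnight culture added at 1:100. Incubated at 37 °C for 48 h. MIC taken as the lowest concentration with no visible growth. Top concentration tested was 200 (solubility limit).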

The test system of another experiment is Escherichia coli. As to the kind of experiment: Antibacterial activity against Escherichia coli ATCC 9637. Format: functional, organism-based. Summed up:
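Two-fold serial broth dilution in NYG broth (0.8% nutrient broth, 0.5% yeast extract, 0.1% glucose); compound dilutions in DMF, 30 µL added to 3 mL broth, inoculated with 30 µL overnight culture; 37 °C, 48 h; MIC = lowest concentration with no visible growth; top concentration 200 µg/mL (solubility-limited).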

Usually MIC stands for the lowest concentration found to suppress growth. The low end stands for greater potency, the high end for weaker potency. Turning to `O=C(O)c1c(O)cccc1CCCCc1ccccc1`, the MIC against Staphylococcus aureus was 25 mg/L (≈ 92.5 µM). In addition, the outcome with Escherichia coli was inactive.

In the experiment with Staphylococcus aureus, `O=C(O)c1c(O)cccc1CCc1ccc(O)c(O)c1` gave an MIC of 100 mg/L (≈ 365 µM). Moreover, the outcome in the experiment with Escherichia coli was inactive.

The compound `CC(C)CCCC(C)CCCc1cccc(O)c1C(=O)O` (configuration not stated) returned a minimal inhibitory concentration (MIC) against Staphylococcus aureus of 0.39 mg/L (≈ 1.33 µM). Further, the result with Escherichia coli was inactive.

The compound `O=C(O)c1c(O)cccc1CC1CCCC1` gave an MIC against Staphylococcus aureus of 100 mg/L (≈ 454 µM). For the same compound, the result in the experiment with Escherichia coli was inactive.

On to `O=C(O)c1c(O)cccc1CC1CCCCCCC1`, for which, in the experiment on Staphylococcus aureus, the minimal inhibitory concentration (MIC) amounted to 12.5 mg/L (≈ 47.6 µM). In addition, in the experiment with Escherichia coli, the outcome was inactive.

On to `O=C(O)c1c(O)cccc1CCC1CCCCC1`, for which the minimum inhibitory concentration (MIC) against Staphylococcus aureus is 12.5 mg/L (≈ 50.3 µM). For the same compound, in the experiment with Escherichia coli, the outcome was inactive.

As for `O=C(O)c1c(O)cccc1CCc1cc(O)ccc1O`, 100 mg/L (≈ 365 µM) was the least that counted as inhibitory against Staphylococcus aureus (MIC). For the same compound, the result in the experiment on Escherichia coli was inactive.

For the compound `O=C(O)c1c(O)cccc1CC1CCCCC1`, the lowest concentration to inhibit growth against Staphylococcus aureus (MIC) was 25 mg/L (≈ 107 µM). Further, the outcome with Escherichia coli was inactive.

`CCCCCC/C=C/CCCCCCCc1cccc(O)c1C(=O)O` yielded a minimum inhibitory concentration (MIC) in the experiment with Staphylococcus aureus of 6.25 mg/L (≈ 18 µM). Also, the result in the experiment with Escherichia coli was inactive.

`O=C(O)c1c(O)cccc1CC1CCCCCCCCCCC1`: the MIC in the experiment on Staphylococcus aureus amounted to 0.39 mg/L (≈ 1.22 µM). The outcome in the experiment on Escherichia coli was inactive.

Consider `O=C(O)c1c(O)cccc1CCc1ccccc1`, for which the lowest concentration to inhibit growth in the experiment on Staphylococcus aureus (MIC) was 100 mg/L (≈ 413 µM). For the same compound, the outcome in the experiment with Escherichia coli was inactive.

In the experiment with Staphylococcus aureus, `C=CC/C=C\C/C=C\CCCCCCCc1cccc(O)c1C(=O)OC` returned a minimum inhibitory concentration (MIC) greater than 800 mg/L. For the same compound, in the experiment with Escherichia coli, the result was inactive.

For the compound `CCCCCCCCCOC(=O)c1ccccc1O`, in the experiment on Staphylococcus aureus, the result was inactive.

In turn, `CCCCCC(CC)Cc1cccc(O)c1C(=O)O` (configuration not stated) had an MIC against Staphylococcus aureus of 6.25 mg/L (≈ 23.6 µM). Further, the result in the experiment on Escherichia coli was inactive.

`C=CC/C=C\C/C=C\CCCCCCCc1cccc(OC(C)=O)c1C(=O)O` gave a minimal inhibitory concentration (MIC) with Staphylococcus aureus greater than 800 mg/L. In addition, the result with Escherichia coli was inactive.

In turn, `CCCCC(C)Cc1cccc(O)c1C(=O)O` (configuration not stated) gave an MIC with Staphylococcus aureus of 50 mg/L (≈ 212 µM). In the experiment on Escherichia coli, the outcome was inactive.

`O=C(O)c1c(O)cccc1CCc1cc(O)c(O)cc1O` returned an MIC against Staphylococcus aureus greater than 200 mg/L. In the experiment on Escherichia coli, the outcome was inactive.

On to `O=C(O)c1c(O)cccc1CCc1ccc(O)cc1`, for which the MIC in the experiment on Staphylococcus aureus stood at 50 mg/L (≈ 194 µM). The outcome with Escherichia coli was inactive.

In the experiment with Staphylococcus aureus, `O=C(O)c1c(O)cccc1CCc1ccc(O)cc1O` had an MIC greater than 200 mg/L. For the same compound, the outcome with Escherichia coli was inactive.
